Results taken from ChEMBL document CHEMBL1126752, “Synthesis and biological activity of cis-(3aR)-(-)-2,3,3a,4,5,9b-hexahydro- 3-propyl-1H-benz[e]indole-9-carboxamide: a potent and selective 5-HT1A receptor agonist with good oral availability” (J Med Chem, 1993).
pKi: −log10 of the molar value. Active and inactive are the calls of the source. The rule behind the calls is not given here.

How the values were obtained:
Rattus norvegicus [1] = organism: Rattus norvegicus; assay: Inhibition of 5-HT1A cell firing in rats; type: functional
Procedure, shortened: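 Male Sprague-Dawley rats (280-330 g) under chloral hydrate anesthesia (400 mg/kg ip), drug given iv via femoral vein in distilled water. Dorsal raphe serotonergic neurons recorded extracellularly and confirmed histologically by dye deposit. Firing rate followed by integrated ratemeter.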

Rattus norvegicus [2] = assay: DOPA accumulation in hemispheres of reserpinized rats following subcutaneous administration at highest dose tested (50 umol/kg); Inactive; type: functional, organism-based
Mus musculus [3] = assay: Effect on hypothermia in mice following peroral administration; details: po
Mus musculus [4] = assay: Swimming activity of the treated mice/control mice at 12 umol/kg, sc (p < 0.001); type: functional
Rattus norvegicus [5] = assay: DOPA accumulation in corpus striatum of reserpinized rats following subcutaneous administration at highest dose tested (50 umol/kg); Inactive; type: functional, organism-based
Rattus norvegicus [6] = assay: 5-HTP accumulation in limbic system of reserpinized rats following subcutaneous administration; type: functional; details: sc
Rattus norvegicus [7] = organism: Rattus norvegicus; assay: Compound was tested for gross behavioral response in rats; partial 5-HT syndrome; type: functional, organism-based
Mus musculus [8] = assay: Effect on hypothermia in mice following subcutaneous administration; details: sc
Rattus norvegicus [9] = assay: In vivo motor activity at 12.5 umol/kg (sc) in male rats expressed as accumulated counts/30 min (p < 0.001); type: functional
Mus musculus [10] = assay: Swimming activity of the treated mice/control mice at 3.9 umol/kg, sc; type: functional
Rattus norvegicus [11] = assay: 5-HTP accumulation in corpus striatum of reserpinized rats following subcutaneous administration; type: functional; details: sc
Felis catus [12] = assay: Maximum decrease in blood pressure observed following 1 mg/kg dose in anesthetized cat; type: functional; design: unit not given here
Procedure, shortened: (§1)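 Adult cats (2.5-4.0 kg) anesthetized with ketamine 11 mg/kg im then chloralose 80 mg/kg iv. Animals paralyzed with gallamine, ventilated, and kept at 37-38 °C. Blood pressure recorded via femoral artery. Sympathetic activity quantified by cumulative integration. Increasing doses given iv cumulatively at 20-min intervals.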

Rattus norvegicus [13] = assay: DOPA accumulation in limbic system of reserpinized rats following subcutaneous administration at highest dose tested (50 umol/kg); Inactive; type: functional, organism-based
Mus musculus [14] = assay: Swimming activity of the treated mice/control mice at 39 umol/kg, sc; type: functional
Felis catus [15] = assay: Percent arterial blood pressure at sympathetic nerve discharge in anesthetized cat; type: functional; procedure, shortened: as §1
Rattus norvegicus [16] = assay: Oral availability obtained from blood plasma levels of the parent compound following 5 umol /kg intravenous and 40 umol /kg peroral administration; type: functional, organism-based
Procedure, shortened: (§2)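 Male Sprague-Dawley rats (300 g) sampled from arterial catheters 24 h after surgery over 10-24 h. Dosing was 5 µmol/kg iv and 40 µmol/kg po, with oral rats fasted 18 h. Parent drug in blood measured by GC/MS after pH 11 dichloromethane extraction with internal standard, samples run in duplicate. Availability from po/iv AUC ratio (n = 4).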

Felis catus [17] = assay: Maximum decrease in sympathetic nerve discharge in anesthetized cat; type: functional
Procedure, shortened: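 Cats (2.5-4.0 kg) anesthetized with ketamine 11 mg/kg im then chloralose 80 mg/kg iv, paralyzed with gallamine and ventilated, rectal temperature kept at 37-38 °C. Increasing iv doses given cumulatively at 20-min intervals; sympathetic activity quantified by cumulative integration and expressed as percent of control.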

Felis catus [18] = assay: Inhibition of sympathetic nerve discharge (SND) in anesthetized cat; type: functional; procedure, shortened: as §1
Rattus norvegicus [19] = assay: 5-HTP accumulation in hemispheres of reserpinized rats following subcutaneous administration; type: functional; details: sc
[20] = target: T1, 5-hydroxytryptamine receptor 1A (Homo sapiens, UniProt P08908); assay: Binding affinity against [3H]8-OH-DPAT-labeled 5-hydroxytryptamine 1A receptor sites in cloned CHO cells; type: cell-based
T1 sequence (P08908 whole entry): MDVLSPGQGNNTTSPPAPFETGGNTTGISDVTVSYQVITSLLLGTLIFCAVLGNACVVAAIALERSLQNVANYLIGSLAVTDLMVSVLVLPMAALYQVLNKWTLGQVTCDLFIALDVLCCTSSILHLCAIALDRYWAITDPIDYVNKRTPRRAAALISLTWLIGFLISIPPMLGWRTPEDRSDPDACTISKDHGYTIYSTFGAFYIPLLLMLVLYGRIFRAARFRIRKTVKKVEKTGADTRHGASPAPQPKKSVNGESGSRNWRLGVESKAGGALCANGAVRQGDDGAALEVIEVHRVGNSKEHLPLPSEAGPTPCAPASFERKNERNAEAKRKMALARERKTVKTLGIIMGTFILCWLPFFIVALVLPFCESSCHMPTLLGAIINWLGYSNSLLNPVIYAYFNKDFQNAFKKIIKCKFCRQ
Procedure, shortened: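 Competition binding against [3H]-8-OH-DPAT (85 Ci/mmol, 1.2 nM) using 11 dilutions of test compound. Receptor was cloned mammalian 5-HT1A expressed in CHO-K1 cells. IC50 from a one-site nonlinear least-squares fit, converted to Ki by Cheng-Prusoff. Ki reported ±SEM.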

[21] = Half-life in rats; type: ADME, organism-based; details: rat, in vivo; procedure, shortened: as §2
Mus musculus [22] = assay: Swimming activity of the treated mice/control mice at 3.9 umol/kg, sc (p < 0.001); type: functional
Mus musculus [23] = assay: Swimming activity of the treated mice/control mice at 39 umol/kg, sc (p < 0.001); type: functional
Mus musculus [24] = assay: Swimming activity of the treated mice/control mice at 1.2 umol/kg, sc; type: functional
Rattus norvegicus [25] = assay: In vivo motor activity at 50 umol/kg (sc) in male rats expressed as accumulated counts/30 min (p < 0.01); type: functional
Rattus norvegicus [26] = assay: 5-HTP accumulation in limbic system of reserpinized rats following subcutaneous administration at highest dose tested (50 umol/kg); Inactive; type: functional, organism-based
Rattus norvegicus [27] = assay: 5-HTP accumulation in corpus striatum of reserpinized rats following subcutaneous administration at highest dose tested (50 umol/kg); Inactive; type: functional, organism-based
Rattus norvegicus [28] = assay: 5-HTP accumulation in hemispheres of reserpinized rats following subcutaneous administration at highest dose tested (50 umol/kg); Inactive; type: functional, organism-based
Rattus norvegicus [29] = organism: Rattus norvegicus; assay: Compound was tested for gross behavioral response in rats; no change; type: functional, organism-based
Rattus norvegicus [30] = assay: DOPA accumulation in hemispheres of reserpinized rats following peroral administration at highest dose tested (50 umol/kg); Inactive; type: functional, organism-based
Rattus norvegicus [31] = organism: Rattus norvegicus; assay: Compound was tested for gross behavioral response in rats; full-blown 5-HT syndrome; type: functional, organism-based
Rattus norvegicus [32] = assay: DOPA accumulation in limbic system of reserpinized rats following peroral administration at highest dose tested (50 umol/kg); Inactive; type: functional, organism-based
Rattus norvegicus [33] = assay: DOPA accumulation in corpus striatum of reserpinized rats following peroral administration at highest dose tested (50 umol/kg); Inactive; type: functional, organism-based
Rattus norvegicus [34] = assay: 5-HTP accumulation in corpus striatum of reserpinized rats following subcutaneous administration.; type: functional; details: sc
Felis catus [35] = assay: Maximum decrease in sympathetic nerve discharge in anesthetized cat.; type: functional; procedure, shortened: as §1
[36] = Half-life time in rats; type: ADME, organism-based; details: rat, in vivo; procedure, shortened: as §2
Rattus norvegicus [37] = assay: 5-HTP accumulation in hemispheres of reserpinized rats following subcutaneous administration.; type: functional; details: sc
Rattus norvegicus [38] = assay: In vivo motor activity at 12.5 umol/kg (po) in male rats expressed as accumulated counts/30 min (p < 0.001); type: functional
Rattus norvegicus [39] = assay: 5-HTP accumulation in limbic system of reserpinized rats following peroral administration; type: functional; details: po
Rattus norvegicus [40] = assay: 5-HTP accumulation in hemispheres of reserpinized rats following peroral administration; type: functional; details: po
Rattus norvegicus [41] = assay: 5-HTP accumulation in corpus striatum of reserpinized rats following peroral administration; type: functional; details: po

Row | pKi [20] | SMILES | ED50 (Rattus norvegicus [1]) | NA (Rattus norvegicus [2]) | ED50 (Mus musculus [3]) | Swimming activity (Mus musculus [4]) | NA (Rattus norvegicus [5]) | ED50 (Rattus norvegicus [6]) | Response (Rattus norvegicus [7]) | ED50 (Mus musculus [8]) | Accumulated counts/30 min (Rattus norvegicus [9]) | ED50 (Rattus norvegicus [11]) | Max decrease (Felis catus [12]) | NA (Rattus norvegicus [13]) | Swimming activity (Mus musculus [14]) | BP (Felis catus [15]) | bioavailability (Rattus norvegicus [16]) | ED50 (Felis catus [18]) | ED50 (Rattus norvegicus [19]) | Swimming activity (Mus musculus [22]) | Swimming activity (Mus musculus [24]) | further results
1 | 8.54 | CCCN1CCC2c3c(cccc3C(N)=O)CCC21 (racemic) | 0.009 µmol/kg | inactive | 28 µmol/kg | 6.6 | inactive | 0.93 µmol/kg | Partially active | 3.8 µmol/kg | 88 | 0.95 µmol/kg | 63 | inactive | 2.9 | 82% | 70% | 0.1 µmol/kg | 1.25 µmol/kg |  |  | Swimming activity (Mus musculus [10]): 1.2; Max decrease (Felis catus [17]): 33; half-life [21]: 1.5 h
2 | 7.77 | CCCN1CCC2c3c(cccc3C(N)=O)CC[C@@H]21 (single isomer, unassigned; (+)-3a) [listing 1 of 2 here] | > 1.2 µmol/kg |  | 28 µmol/kg | 4.7 |  | 1.8 µmol/kg |  | 8.9 µmol/kg |  | 1.6 µmol/kg |  |  |  |  |  |  | 5.2 µmol/kg | 4 | 1 | Swimming activity (Mus musculus [23]): 8.3; Accumulated counts/30 min (Rattus norvegicus [25]): 17
3 |  | CCCN1CCC2c3c(cccc3C(N)=O)CC[C@@H]21 (single isomer, unassigned; (+)-3b) |  |  |  |  |  |  |  |  |  |  |  |  |  |  |  |  |  |  |  | ED50 (Rattus norvegicus [26]): inactive; ED50 (Rattus norvegicus [2]): inactive; ED50 (Rattus norvegicus [27]): inactive; ED50 (Rattus norvegicus [5]): inactive; ED50 (Rattus norvegicus [28]): inactive; ED50 (Rattus norvegicus [13]): inactive; Response (Rattus norvegicus [29]): inactive
4 |  | CCCN1CC[C@H]2c3c(cccc3C(N)=O)CC[C@H]21 (stereo in doubt; (-)-3a) [listing 1 of 2 here] |  | inactive |  |  | inactive |  |  |  |  |  |  | inactive |  |  | 46% |  |  |  |  | NA (Rattus norvegicus [30]): inactive; Response (Rattus norvegicus [31]): Active; NA (Rattus norvegicus [32]): inactive; NA (Rattus norvegicus [33]): inactive
5 |  | CCCN1CCC2c3c(cccc3C(N)=O)CC[C@@H]21 (single isomer, unassigned; (+)-3a) [listing 2 of 2 here] |  |  |  |  |  |  | Partially active |  |  |  |  |  |  |  |  |  |  |  |  | ED50 (Rattus norvegicus [2]): inactive; ED50 (Rattus norvegicus [5]): inactive; ED50 (Rattus norvegicus [13]): inactive
6 | 8.72 | CCCN1CC[C@H]2c3c(cccc3C(N)=O)CC[C@H]21 (stereo in doubt; (-)-3a) [listing 2 of 2 here] | 0.023 µmol/kg |  | 2.8 µmol/kg | 7.1 |  | 0.28 µmol/kg |  | 0.4 µmol/kg | 249 |  | 52 |  | 1.1 | 83% |  | 0.049 µmol/kg |  | 4.7 | 1.5 | ED50 (Rattus norvegicus [34]): 0.07 µmol/kg; Max decrease (Felis catus [35]): 0; half-life [36]: 2 h; ED50 (Rattus norvegicus [37]): 0.32 µmol/kg; Accumulated counts/30 min (Rattus norvegicus [38]): 173; ED50 (Rattus norvegicus [39]): 0.23 µmol/kg; ED50 (Rattus norvegicus [40]): 0.28 µmol/kg; ED50 (Rattus norvegicus [41]): < 0.2 µmol/kg
